Test results: ChEMBL document CHEMBL1149773, “Synthesis, determination of the lipophilicity, anticancer and antimicrobial properties of some fused 1,2,4-triazole derivatives” (Eur J Med Chem, 2008)
Values after ≈ are worked out from the molar mass of the structure shown. Active and inactive are the calls of the source. No cut-off for these calls is given here.

Tests used:
T47D [1] = test: Induction of DNA damage in human T47D cells at 29.3 uM; assay type: functional, cell-based
Summary of the method: (§1)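 Cells were treated at 29.3 µM (10 µg mL⁻¹) and washed twice with PBS. DNA was isolated with lysis buffer plus proteinase K, or cells were lysed as agarose plugs. Samples ran on 1% agarose with propidium iodide at 120 V for 1.5 h at room temperature […]. Experiments were repeated three times. The comet assay was also run on T47D.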

[2] = Antiproliferative activity against human skin fibroblast assessed as cell viability at 100 uM by MTT assay; assay type: cell-based; conditions: human skin fibroblasts, read-out: Activity
Summary of the method: (§2)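 MTT viability assay on primary human skin fibroblasts grown in DMEM with 10% FBS and penicillin/streptomycin. Compounds were dissolved in DMSO and given at 1, 50 or 100 µM for 24 h. Cells were washed in HEPES-buffered medium (pH 7.4) and then given MTT 0.5 mg mL⁻¹ for 45 min at 37 °C. Formazan was dissolved in DMSO and read at 570 nm. Viability is % of control; three independent measurements.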

HeLa [3] = test: Antiproliferative activity against human HeLa cells assessed as cell viability at 50 uM by MTT assay; assay type: functional; conditions: read-out: Activity
Summary of the method: (§3)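 Log-phase cells, kept in supplemented RPMI 1640 (HSF in DMEM/10% FBS) at 37 °C, 5% CO2, were exposed 24 h to 1, 50 or 100 µM compound from DMSO. They were washed, given 0.5 mg/mL MTT in HEPES buffer pH 7.4 for 45 min at 37 °C, and formazan was dissolved in DMSO and read at 570 nm. Values are % viability versus control from three independent measurements.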

T47D [4] = test: Effect on superoxide dismutase gene expression in human T47D cells at 29.3 uM; assay type: functional, cell-based
Summary of the method: (§4)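 LS180 and T47D cells were incubated at 29.3 µM (10 µg mL⁻¹). SOD gene expression was visualised by electrophoresis on 1% agarose gel against an untreated control.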

[5] = Antiproliferative activity against human RPMI cells assessed as cell viability at 50 uM by MTT assay; assay type: functional; conditions: read-out: Activity; summary of the method: as §3
[6] = Growth inhibition of human skin fibroblast at 29.3 uM; assay type: cell-based; conditions: human skin fibroblasts, read-out: GI
Summary of the method: (§5)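 Vero, LS180, SiHa, T47D or primary HSF cells were seeded at 10^4 cells per mL and preincubated in microtiter plates. Compounds were added at 10 or 50 µg mL⁻¹ (printed µM equivalents depend on the compound) and incubated 72 h. End-point was BrdU labelling read spectrophotometrically on an ELISA reader. Growth inhibition is % versus untreated controls; triplicates.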

T47D [7] = test: Growth inhibition of human T47D cells at 29.3 uM; assay type: functional; conditions: read-out: GI; summary of the method: as §5
[8] = Antiproliferative activity against human RPMI cells assessed as cell viability at 1 uM by MTT assay; assay type: functional; conditions: read-out: Activity; summary of the method: as §3
[9] = Growth inhibition of african green monkey Vero cells at 29.3 uM; assay type: cell-based; conditions: chlorocebus sabaeus, read-out: GI; summary of the method: as §5
Vero = test: Induction of DNA damage in african green monkey Vero cells at 29.3 uM; assay type: cell-based; conditions: chlorocebus sabaeus; summary of the method: as §1
[10] = Antiproliferative activity against human skin fibroblast assessed as cell viability at 1 uM by MTT assay; assay type: cell-based; conditions: human skin fibroblasts, read-out: Activity; summary of the method: as §3
T47D [11] = test: Growth inhibition of human T47D cells at 146.7 uM; assay type: functional; conditions: read-out: GI; summary of the method: as §5
SiHa [12] = test: Growth inhibition of human SiHa cells at 29.3 uM; assay type: functional; conditions: read-out: GI; summary of the method: as §5
SiHa [13] = test: Growth inhibition of human SiHa cells at 146.7 uM; assay type: functional; conditions: read-out: GI; summary of the method: as §5
HeLa [14] = test: Antiproliferative activity against human HeLa cells assessed as cell viability at 100 uM by MTT assay; assay type: functional; conditions: read-out: Activity; summary of the method: as §3
[15] = Antiproliferative activity against human RPMI cells assessed as cell viability at 100 uM by MTT assay; assay type: functional; conditions: read-out: Activity; summary of the method: as §3
[16] = Growth inhibition of human skin fibroblast at 146.7 uM; assay type: cell-based; conditions: human skin fibroblasts, read-out: GI; summary of the method: as §5
[17] = Growth inhibition of african green monkey Vero cells at 146.7 uM; assay type: cell-based; conditions: chlorocebus sabaeus, read-out: GI; summary of the method: as §5
[18] = Antiproliferative activity against human skin fibroblast assessed as cell viability at 50 uM by MTT assay; assay type: cell-based; conditions: human skin fibroblasts, read-out: Activity; summary of the method: as §2
LS180 [19] = test: Effect on superoxide dismutase gene expression in human LS180 cells at 29.3 uM; assay type: functional, cell-based; summary of the method: as §4
[20] = Lipophilicity, log kw in acetonitrile aqueous system at pH 3.5; assay type: physicochemical
Summary of the method: (§6)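 RP-HPLC on an octadecyl silica column (150 × 4.6 mm, 5 µm) at 22 ± 1 °C, flow 1.0 mL min⁻¹, UV detection at 254 nm. Mobile phase was methanol, acetonitrile or dioxane with water and 0.01 M phosphate buffer pH 3.5 containing 0.05 M DEA. log k_W was extrapolated to pure water by regression.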

HeLa [21] = test: Antiproliferative activity against human HeLa cells assessed as cell viability at 1 uM by MTT assay; assay type: functional; conditions: read-out: Activity; summary of the method: as §3
[22] = Growth inhibition of human LS180 cells at 29.3 uM; assay type: functional; conditions: read-out: GI; summary of the method: as §5
[23] = Lipophilicity, log kw in dioxane aqueous system at pH 3.5; assay type: physicochemical; conditions: buffer; summary of the method: as §6
SiHa [24] = test: Induction of DNA damage in human SiHa cells at 29.3 uM; assay type: functional, cell-based; summary of the method: as §1
[25] = Lipophilicity, log kw in methanol aqueous system at pH 3.5; assay type: physicochemical; summary of the method: as §6
LS180 [26] = test: Induction of DNA damage in human LS180 cells at 29.3 uM; assay type: functional, cell-based; summary of the method: as §1
[27] = Growth inhibition of human LS180 cells at 146.7 uM; assay type: functional; conditions: read-out: GI; summary of the method: as §5
Pseudomonas aeruginosa [28] = test: Antimicrobial activity against Pseudomonas aeruginosa ATCC 27853 at 572.4 uM by disc-diffusion method; assay type: functional; conditions: read-out: IZ
Summary of the method: (§7)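 Kirby–Bauer disc diffusion: 5 mm paper discs soaked in compound solution in DMSO (100 or 200 µg/mL; reference drugs 200 µg/mL) and laid on inoculated Mueller-Hinton agar (bacteria) or Sabouraud agar (C. albicans, Aspergillus). DMSO discs were the control. Plates ran 24 h at 35 °C. Inhibition zone diameter was scored 0–10 mm R, 11–16 mm I, 17–25 mm S; triplicate.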

Proteus vulgaris = test: Antimicrobial activity against Proteus vulgaris at 572.4 uM by disc-diffusion method; assay type: functional; conditions: read-out: IZ; summary of the method: as §7
Pseudomonas aeruginosa [29] = test: Antimicrobial activity against Pseudomonas aeruginosa ATCC 27853 after 24 hrs by microdilution assay; assay type: functional; conditions: ATCC 27853, 24 h
Escherichia coli = test: microbe, parasite or virus in culture; conditions: ATCC 25922, read-out: IZ
Streptococcus pyogenes = test: Antimicrobial activity against Streptococcus pyogenes at 572.4 uM by disc-diffusion method; assay type: functional; conditions: read-out: IZ
Summary of the method: (§8)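 Kirby–Bauer disc diffusion on Mueller-Hinton medium. Sterile 5 mm paper discs are impregnated with agent dissolved in DMSO and placed on inoculated agar. DMSO discs serve as solvent control. Plates are incubated 24 h at 35 °C. Inhibition zone diameter is scored as 0–10 mm resistant, 11–16 mm intermediate, or 17–25 mm susceptible. Each assay is run three times.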

Staphylococcus aureus [30] = test: Antimicrobial activity against Staphylococcus aureus ATCC 25923 after 24 hrs by microdilution assay; assay type: functional; conditions: ATCC 25923, 24 h
Aspergillus sp. = test: Antimicrobial activity against Aspergillus sp. at 572.4 uM by disc-diffusion method; assay type: functional; conditions: read-out: IZ; summary of the method: as §7
Klebsiella pneumoniae = test: Antimicrobial activity against Klebsiella pneumoniae at 572.4 uM by disc-diffusion method; assay type: functional; conditions: read-out: IZ; summary of the method: as §7
Staphylococcus aureus [31] = test: Antimicrobial activity against Staphylococcus aureus ATCC 25923 at 572.4 uM by disc-diffusion method; assay type: functional; conditions: read-out: IZ; summary of the method: as §8
[32] = tested on: Staphylococcus epidermidis; test: Antimicrobial activity against Staphylococcus epidermidis at 572.4 uM by disc-diffusion method; assay type: functional; conditions: read-out: IZ; summary of the method: as §7
Candida albicans = test: Antimicrobial activity against Candida albicans ATCC 10231 at 572.4 uM by disc-diffusion method; assay type: functional; conditions: read-out: IZ; summary of the method: as §7
Klebsiella aerogenes = test: Antimicrobial activity against Enterobacter aerogenes at 572.4 uM by disc-diffusion method; assay type: functional; conditions: read-out: IZ; summary of the method: as §7
Streptococcus agalactiae = test: Antimicrobial activity against Streptococcus agalactiae at 572.4 uM by disc-diffusion method; assay type: functional; conditions: read-out: IZ; summary of the method: as §8

With `Cc1cc(Cl)ccc1OCc1nnc2n1CCN2c1ccccc1` the Activity (T47D [1]) was “Active”, the viability at 100 µM [2] was 72.5% and the viability at 50 µM (HeLa [3]) was 75.1%. The Activity (T47D [4]) was “Active”, the viability at 50 µM [5] was 114% and the inhibition at 29.3 µM [6] was 4%. For the same compound, the inhibition of growth at 29.3 µM (T47D [7]) was 25%, the viability at 1 µM [8] was 112% and the inhibition at 29.3 µM [9] was 20%. For the same compound, the Activity (Vero) was “Active”, the viability at 1 µM [10] was 79.2% and the inhibition of growth at 146.7 µM (T47D [11]) was 40%. The inhibition of growth at 29.3 µM (SiHa [12]) was 30%, the inhibition of growth at 146.7 µM (SiHa [13]) was 30% and the viability at 100 µM (HeLa [14]) was 75.9%. For the same compound, the viability at 100 µM [15] was 108%, the inhibition at 146.7 µM [16] was 8% and the inhibition at 146.7 µM [17] was 20%. For the same compound, the viability at 50 µM [18] was 76.8%, the Activity (LS180 [19]) was “Active” and the logKw [20] was 1.36. The viability at 1 µM (HeLa [21]) was 65.6%, the inhibition of growth at 29.3 µM [22] was 35% and the logKw [23] was 1.17. For the same compound, the Activity (SiHa [24]) was “Active”, the logKw [25] was 1.62 and the Activity (LS180 [26]) was “Active”. The inhibition of growth at 146.7 µM [27] was 39%.

In the case of `CC1(C)S[C@@H]2[C@H](NC(=O)[C@H](N)c3ccccc3)C(=O)N2[C@H]1C(=O)O` [AMPICILLIN], the zone of inhibition at 572.4 µM (Pseudomonas aeruginosa [28]) is reported as 11 mm, the zone of inhibition at 572.4 µM (Proteus vulgaris) is reported as 0 mm and the MIC (Pseudomonas aeruginosa [29]) is reported as over 358 µM. The zone of inhibition at 572.4 µM (Escherichia coli) was 17 mm, the zone of inhibition at 572.4 µM (Streptococcus pyogenes) was 17 mm and the MIC (Staphylococcus aureus [30]) was 35.8 µM (≈ 12.5 µg/mL). It also gave a zone of inhibition at 572.4 µM (Aspergillus sp.) of 0 mm, a zone of inhibition at 572.4 µM (Klebsiella pneumoniae) of 0 mm and a zone of inhibition at 572.4 µM (Staphylococcus aureus [31]) of 17 mm. It also gave a zone of inhibition at 572.4 µM [32] of 11 mm, a zone of inhibition at 572.4 µM (Candida albicans) of 0 mm and a zone of inhibition at 572.4 µM (Klebsiella aerogenes) of 0 mm. It also gave a zone of inhibition at 572.4 µM (Streptococcus agalactiae) of 17 mm.
